Assay results from ChEMBL document CHEMBL4842372, “Discovery of ARD-2585 as an Exceptionally Potent and Orally Active PROTAC Degrader of Androgen Receptor for the Treatment of Advanced Prostate Cancer” (J Med Chem, 2021).
The source made the active and inactive calls. The rule behind the calls is not given here.

Columns and labels:
[1] = test system: LNCaP; experiment: Growth inhibition of human LNCaP cells carrying AR T878A mutant assessed as cell viability by WST-8 assay; format: functional, cell-based
[2] = test system: VCaP; experiment: Antitumor activity against human VCaP cells xenografted in CB17:SCID mouse assessed as reduction in AR protein level in tumor at 20 mg/kg, po measured for 6 to 24 hrs by Western blot analysis; format: functional, organism-based; details: time 6-24 hrs
How it was run: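 VCaP xenografts in male CB17 SCID mice grown to about 200 mm3; single oral gavage dose of 20 mg/kg in 100% PEG200; tumors collected at 6 and 24 h, RIPA lysates blotted for AR with GAPDH as loading control, band intensity normalised to loading control.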

[3] = Drug distribution in plasma of CB17:SCID mouse xenografted with human VCaP cells at 20 mg/kg, po measured at 6 hrs by LCMS analysis; format: ADME, organism-based
How it was run: (§1)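 Tumor-bearing male CB17 SCID mice (VCaP xenografts) given one 20 mg/kg oral dose in 100% PEG200, three mice per time point; plasma, tumor, liver, kidney, prostate and heart taken at 1, 6 and 24 h; tissues homogenised in water/acetonitrile, protein precipitated with cold acetonitrile, drug quantified by LC–MS/MS; ratios are tissue over plasma level.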

[4] = Drug distribution in plasma of CB17:SCID mouse xenografted with human VCaP cells at 20 mg/kg, po measured at 24 hrs by LCMS analysis; format: ADME, organism-based; how it was run: as §1
[5] = Drug distribution in tumor of CB17:SCID mouse xenografted with human VCaP cells at 20 mg/kg, po measured at 24 hrs by LCMS analysis; format: ADME, organism-based, Neoplasm; details: read-out: Drug uptake; how it was run: as §1
[6] = test system: VCaP; experiment: Antitumor activity against human VCaP cells xenografted in CB17:SCID mouse assessed as reduction in AR protein level in tumor at 10 mg/kg, po for 3 days measured at 3 hrs by Western blot analysis; format: functional; details: 72 h, time 3 day
How it was run: (§2)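 Male CB17 SCID mice bearing subcutaneous VCaP tumors (5 × 10^6 cells in Matrigel); dosed by oral gavage in 100% PEG200 at 10 mg/kg daily for 3 days; tumors harvested 3, 6 and 24 h post-dose, lysed in RIPA, Western blot for AR with GAPDH loading control, bands quantified by densitometry relative to loading control.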

[7] = test system: VCaP; experiment: Antitumor activity against human VCaP cells xenografted in CB17:SCID mouse assessed as reduction in AR protein level in tumor at 10 mg/kg, po for 3 days measured at 6 hrs by Western blot analysis; format: functional; details: 72 h, time 3 day; how it was run: as §2
[8] = test system: VCaP; experiment: Antitumor activity against human VCaP cells xenografted in CB17:SCID mouse assessed as reduction in AR protein level in tumor at 10 mg/kg, po for 3 days measured at 24 hrs by Western blot analysis; format: functional; details: 72 h, time 3 day; how it was run: as §2
[9] = Drug distribution in CB17:SCID mouse xenografted with human VCaP cells assessed as tumor to plasma ratio at 20 mg/kg, po measured at 1 hrs by LCMS analysis; format: ADME, organism-based; how it was run: as §1
[10] = Drug distribution in kidney of CB17:SCID mouse xenografted with human VCaP cells at 20 mg/kg, po measured at 1 hrs by LCMS analysis; format: ADME, organism-based; details: read-out: Drug uptake; how it was run: as §1
[11] = Drug distribution in prostate gland of CB17:SCID mouse xenografted with human VCaP cells at 20 mg/kg, po measured at 1 hrs by LCMS analysis; format: ADME, organism-based; details: read-out: Drug uptake; how it was run: as §1
[12] = Drug distribution in liver of CB17:SCID mouse xenografted with human VCaP cells at 20 mg/kg, po measured at 6 hrs by LCMS analysis; format: ADME, organism-based; details: read-out: Drug uptake; how it was run: as §1
[13] = Drug distribution in CB17:SCID mouse xenografted with human VCaP cells assessed as kidney to plasma ratio at 20 mg/kg, po measured at 6 hrs by LCMS analysis; format: ADME, organism-based; how it was run: as §1
[14] = Drug distribution in CB17:SCID mouse xenografted with human VCaP cells assessed as prostate gland to plasma ratio at 20 mg/kg, po measured at 6 hrs by LCMS analysis; format: ADME, organism-based; how it was run: as §1
[15] = Drug distribution in heart of CB17:SCID mouse xenografted with human VCaP cells at 20 mg/kg, po measured at 24 hrs by LCMS analysis; format: ADME, organism-based; details: read-out: Drug uptake; how it was run: as §1
[16] = test system: Protein cereblon/Androgen receptor (Homo sapiens), P10275+Q96SW2 [T878A]; experiment: Protac activity at CRBN/AR T878A mutant in human LNCaP cells assessed as reduction in AR protein level at 0.3 nM after 24 hrs by Western blot analysis relative to control; format: cell-based
How it was run: (§3)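 Western blot of AR after 24 h exposure to a concentration series in ATCC-derived cells, all with 10% FBS at 37 °C and 5% CO2: LNCaP and 22Rv1 in RPMI1640, VCaP in DMEM with Glutamax, MDA-PCa-2b in F-12K. Lysis in RIPA with protease and phosphatase inhibitors, then 4–12% SDS-PAGE and PVDF transfer. Band minus background is normalised to GAPDH.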

[17] = target: T1, Protein cereblon/Androgen receptor (Homo sapiens, UniProt P10275+Q96SW2); experiment: Protac activity at CRBN/AR in human 22Rv1 cells assessed as reduction in AR protein level at 0.1 nM after 24 hrs by Western blot analysis relative to control; format: cell-based; how it was run: as §3
T1 sequence (P10275 whole entry, looked up): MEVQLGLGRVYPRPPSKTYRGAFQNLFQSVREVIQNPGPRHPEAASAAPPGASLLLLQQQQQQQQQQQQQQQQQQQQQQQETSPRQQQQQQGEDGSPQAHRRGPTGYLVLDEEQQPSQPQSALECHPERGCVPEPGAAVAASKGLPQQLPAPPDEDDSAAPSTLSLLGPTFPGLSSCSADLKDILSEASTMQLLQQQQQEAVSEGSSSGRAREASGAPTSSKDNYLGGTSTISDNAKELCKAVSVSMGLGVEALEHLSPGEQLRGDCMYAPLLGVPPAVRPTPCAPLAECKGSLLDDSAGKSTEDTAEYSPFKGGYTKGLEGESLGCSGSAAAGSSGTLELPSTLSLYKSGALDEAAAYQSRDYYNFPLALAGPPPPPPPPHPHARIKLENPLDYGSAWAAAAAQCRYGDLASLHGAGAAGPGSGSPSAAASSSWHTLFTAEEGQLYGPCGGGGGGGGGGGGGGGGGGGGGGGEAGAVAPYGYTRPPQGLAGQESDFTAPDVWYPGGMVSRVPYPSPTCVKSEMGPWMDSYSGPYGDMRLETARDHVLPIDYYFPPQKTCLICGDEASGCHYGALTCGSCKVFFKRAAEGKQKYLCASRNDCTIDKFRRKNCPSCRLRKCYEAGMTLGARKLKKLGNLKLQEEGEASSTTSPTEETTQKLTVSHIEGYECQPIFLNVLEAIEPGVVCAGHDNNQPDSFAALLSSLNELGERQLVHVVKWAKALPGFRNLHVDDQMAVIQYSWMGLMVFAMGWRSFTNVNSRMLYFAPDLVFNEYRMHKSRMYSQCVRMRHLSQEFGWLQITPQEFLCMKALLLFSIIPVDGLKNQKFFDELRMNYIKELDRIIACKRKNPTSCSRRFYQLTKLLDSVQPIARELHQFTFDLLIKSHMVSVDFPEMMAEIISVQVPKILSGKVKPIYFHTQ
T1 sequence (Q96SW2 whole entry, looked up): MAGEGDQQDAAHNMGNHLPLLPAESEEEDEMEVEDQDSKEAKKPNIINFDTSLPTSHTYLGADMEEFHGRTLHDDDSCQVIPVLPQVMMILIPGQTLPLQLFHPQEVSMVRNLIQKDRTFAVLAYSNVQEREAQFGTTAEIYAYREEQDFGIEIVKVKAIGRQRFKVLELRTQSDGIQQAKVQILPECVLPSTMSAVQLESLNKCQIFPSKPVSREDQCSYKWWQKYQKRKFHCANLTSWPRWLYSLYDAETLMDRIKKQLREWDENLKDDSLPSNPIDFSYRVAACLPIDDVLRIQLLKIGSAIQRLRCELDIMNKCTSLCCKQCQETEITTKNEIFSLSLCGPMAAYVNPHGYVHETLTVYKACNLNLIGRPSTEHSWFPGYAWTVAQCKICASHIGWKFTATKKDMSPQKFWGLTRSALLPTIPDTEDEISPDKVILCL

[18] = test system: Protein cereblon/Androgen receptor (Homo sapiens), P10275+Q96SW2 [T878A]; experiment: Protac activity at CRBN/AR T878A mutant in human LNCaP cells assessed as maximal AR degradation at 0.3 nM after 24 hrs by Western blot analysis relative to control; format: cell-based; how it was run: as §3
[19] = target: T1, Protein cereblon/Androgen receptor; experiment: Protac activity at CRBN/AR in human MDA-PCa-2b cells assessed as maximal AR degradation at 1 nM after 24 hrs by Western blot analysis relative to control; format: cell-based; how it was run: as §3
[20] = target: Protein cereblon/Androgen receptor (Homo sapiens, UniProt P10275+Q96SW2, T878A); details: lncap
Protein cereblon/Androgen receptor (Homo sapiens, UniProt P10275+Q96SW2, T878A), sequence (P10275 whole entry T878A, stated change not applied): as the sequence (P10275 whole entry, looked up) above, with T878A counted along it
Protein cereblon/Androgen receptor (Homo sapiens, UniProt P10275+Q96SW2, T878A), sequence (Q96SW2 whole entry, stated change not applied): as the sequence (Q96SW2 whole entry, looked up) above

[21] = target: T1, Protein cereblon/Androgen receptor; experiment: Protac activity at CRBN/AR in human VCaP cells assessed as reduction in AR protein level at 100 nM after 3 hrs in presence of MG-132 by Western blot analysis
[22] = test system: Protein cereblon/Androgen receptor (Homo sapiens), P10275+Q96SW2 [T878A]; experiment: Protac activity at CRBN/AR T878A mutant in human LNCaP cells assessed as reduction in AR protein level at 100 nM after 3 hrs in presence of MLN4924 by Western blot analysis
[23] = test system: Protein cereblon/Androgen receptor (Homo sapiens), P10275+Q96SW2 [T878A]; experiment: Protac activity at CRBN/AR T878A mutant in human LNCaP cells assessed as reduction in AR protein level at 100 nM after 3 hrs in presence of thalidomide by Western blot analysis
[24] = target: T1, Protein cereblon/Androgen receptor; experiment: Protac activity at CRBN/AR in human VCaP cells assessed as reduction in AR protein level at 100 nM after 3 hrs in presence of N-((1r,4r)-4-((3-chloro-4-cyanophenyl)(methyl)amino)cyclohexyl)-4-(4-methylpiperazin-1-yl)benzamide by Western blot analysis

In the case of CN(c1ccc(C#N)c(Cl)c1)[C@H]1CC[C@H](NC(=O)c2ccc(N3CCN(C4CN(c5ccc6c(c5)C(=O)N(C5CCC(=O)NC5=O)C6=O)C4)CC3)cc2)CC1 (some centres undefined), the IC50 [1] is reported as 16.2 nM, the inhibition [2] is reported as “Active” and the concentration at 6 h [3] is reported as 87 ng/mL. The concentration at 24 h [4] was 102 ng/mL, the concentration at 24 h [5] was 301 ng/g and the inhibition in vivo at 10 mg/kg [6] was 78%. The inhibition in vivo at 10 mg/kg [7] was 60%, the inhibition in vivo at 10 mg/kg [8] was 78% and the Kp at 1 h [9] was 0.7. It also gave a concentration at 1 h [10] of 437 ng/g, a concentration at 1 h [11] of 25 ng/g and a concentration at 6 h [12] of 3510 ng/g. The Kp at 6 h [13] was 4.9, the Kp at 6 h [14] was 0.6 and the concentration at 24 h [15] was 683 ng/g. It also gave an inhibition [16] of over 80%, an inhibition [17] of over 80% and an Emax [18] of over 95%. The Emax [19] was over 95%, the DC50 [20] was 0.1 nM and the Activity [21] was “inactive”. For the same molecule, the Activity [22] was “inactive”, the Activity [23] was “inactive” and the Activity [24] was “inactive”.
